Key:
Rattus norvegicus [1] = assay: Starting systolic blood pressure at dose of 10 mg/kg; format: functional, Artery
Summary of the method: (§1)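 DOCA/saline hypertensive rats, four per group, dosed orally at 50, 25 or 10 mg/kg. Mean starting systolic pressure was recorded for each group. Systolic pressure was then read 2, 6 and 24 h after dosing and reported as percentage fall from the starting value.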

Rattus norvegicus [2] = assay: The percent fall in systolic blood pressure at 1.5 / 4 hr after peroral administration of 25 mg/kg in DOCA/saline hypertensive rats at 6 hr; format: functional, Artery; settings: route oral; summary of the method: as §1
Rattus norvegicus [3] = assay: Starting systolic blood pressure at dose of 50 mg/kg in rat; format: functional, Artery
Summary of the method: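 Mean systolic blood pressure before dosing for each group of four DOCA/saline hypertensive rats given 50 mg/kg orally. It indicates how far hypertension was established.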

Rattus norvegicus [4] = assay: The percent fall in systolic blood pressure at 1.5 / 4 hr after peroral administration of 10 mg/kg in DOCA/saline hypertensive rats at 2 hr; format: functional, Artery; settings: route oral; summary of the method: as §1
Rattus norvegicus [5] = assay: The percent fall in systolic blood pressure at 1.5 / 4 hr after peroral administration of 10 mg/kg in DOCA/saline hypertensive rats at 6 h; Non significant, p>0.05; format: functional, organism-based; design: dose 10 mg/kg; settings: Artery, at 10 mg/kg; summary of the method: as §1
Rattus norvegicus [6] = assay: The percent fall in systolic blood pressure at 1.5 / 4 hr after peroral administration of 10 mg/kg in DOCA/saline hypertensive rats at 24 hr; Non significant, p>0.05; format: functional, organism-based; design: dose 10 mg/kg; settings: Artery, at 10 mg/kg; summary of the method: as §1
Rattus norvegicus [7] = assay: The percent fall in systolic blood pressure at 1.5 / 4 hr after peroral administration of 50 mg/kg in DOCA/saline hypertensive rats at 6 hr; format: functional, Artery; settings: route oral
Rattus norvegicus [8] = assay: The percent fall in systolic blood pressure at 1.5 / 4 hr after peroral administration of 25 mg/kg in DOCA/saline hypertensive rats at 2 hr; format: functional, Artery; settings: route oral; summary of the method: as §1
Rattus norvegicus [9] = assay: The percent fall in systolic blood pressure at 1.5 / 4 h after peroral administration of 50 mg/kg in DOCA/saline hypertensive rats at 2 hr; format: functional, Artery; settings: route oral
Rattus norvegicus [10] = assay: Starting systolic blood pressure at dose of 25 mg/kg; format: functional, Artery; summary of the method: as §1
Rattus norvegicus [11] = assay: The percent fall in systolic blood pressure at 1.5 / 4 hr after peroral administration of 50 mg/kg in DOCA/saline hypertensive rats at 24 hr; format: functional, Artery; settings: route oral; summary of the method: as §1
Rattus norvegicus [12] = assay: The percent fall in systolic blood pressure at 1.5 / 4 hr after peroral administration of 40 mg/kg in conscious renal hypertensive rats (RHR).; format: functional, Artery; settings: route oral
Summary of the method: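 Conscious renal hypertensive rats, four per group, dosed orally. Starting systolic pressures were 160–200 mmHg. Percentage fall in systolic pressure was taken at 1.5 and/or 4 h after dosing. Falls under 10% were scored as ±.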

Rattus norvegicus [13] = assay: The percent fall in systolic blood pressure at 1.5 / 4 hr after peroral administration of 25 mg/kg in DOCA/saline hypertensive rats at 24 hr; format: functional, Artery; settings: route oral; summary of the method: as §1
Rattus norvegicus [14] = assay: The percent fall in systolic blood pressure at 1.5 / 4 hr after peroral administration of 50 mg/kg in DOCA/saline hypertensive rats at 24 hr; Non significant; format: functional, organism-based; design: dose 50 mg/kg; settings: Artery, at 50 mg/kg
Rattus norvegicus [15] = assay: The percent fall in systolic blood pressure at 1.5 / 4 hr after peroral administration of 50 mg/kg in DOCA/saline hypertensive rats at 2 hr; Non significant; format: functional, organism-based; design: dose 50 mg/kg; settings: Artery, at 50 mg/kg
Rattus norvegicus [16] = assay: Percent fall in systolic blood pressure at 1.5 / 4 hr after peroral administration of 50 mg/kg in DOCA/saline hypertensive rats at 6 h; Non significant; format: functional, organism-based; design: dose 50 mg/kg; settings: Artery, at 50 mg/kg
Rattus norvegicus [17] = assay: The percent fall in systolic blood pressure at 1.5 / 4 h after peroral administration of 50 mg/kg in conscious DOCA/saline hypertensive rats at 24 hr; Non significant; format: functional, organism-based; design: dose 50 mg/kg; settings: Artery, at 50 mg/kg; summary of the method: as §1
Rattus norvegicus [18] = assay: The percent fall in systolic blood pressure at 1.5 / 4 hr after peroral administration of 10 mg/kg in DOCA/saline hypertensive rats at 6 hr; format: functional, Artery; settings: route oral; summary of the method: as §1
Rattus norvegicus [19] = assay: The percent fall in systolic blood pressure at 1.5 / 4 hr after peroral administration of 25 mg/kg in DOCA/saline hypertensive rats at 24 hr; Non significant, p>0.05; format: functional, organism-based; design: dose 25 mg/kg; settings: Artery, at 25 mg/kg
Rattus norvegicus [20] = assay: The percent fall in systolic blood pressure after peroral administration of 50 mg/kg in DOCA/saline hypertensive rats at 24 hr; settings: route oral
Rattus norvegicus [21] = assay: The percent fall in systolic blood pressure at 1.5 / 4 hr after peroral administration of 50 mg/kg in conscious renal hypertensive rats (RHR).; format: functional, Artery; settings: route oral
Summary of the method: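 Conscious renal hypertensive rats, four per group, with starting systolic pressures of 160-200 mmHg, were given a single oral dose. The value is the percentage fall in systolic pressure at 1.5 h, 4 h, or both after dosing. Falls below 10% are reported as ±.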

O=C(NC(=O)c1ccccc1)NC1CCN(CCc2c[nH]c3ccccc23)CC1
SP (Rattus norvegicus [1]): 178 mmHg | Fall (Rattus norvegicus [2]): 48% | SP (Rattus norvegicus [3]): 179 mmHg | Fall (Rattus norvegicus [4]): 36% | Fall (Rattus norvegicus [5]): Not significant | Fall (Rattus norvegicus [6]): Not significant | Fall (Rattus norvegicus [7]): 49% | Fall (Rattus norvegicus [8]): 51% | Fall (Rattus norvegicus [9]): 49% | SP (Rattus norvegicus [10]): 171 mmHg | Fall (Rattus norvegicus [11]): 38% | Activity (Rattus norvegicus [12]): 48 | Fall (Rattus norvegicus [13]): 21%

S=C(Nc1ccccc1)NC1CCN(CCc2c[nH]c3ccccc23)CC1
Activity (Rattus norvegicus [12]): 21

Cc1cccc(C)c1NC(=O)NC1CCN(CCCC(=O)c2ccccc2)CC1
Activity (Rattus norvegicus [12]): <10

CN(C(=O)Nc1ccccc1)C1CCN(CCc2c[nH]c3ccccc23)CC1
SP (Rattus norvegicus [1]): 168 mmHg | Fall (Rattus norvegicus [2]): 38% | SP (Rattus norvegicus [3]): 174 mmHg | Fall (Rattus norvegicus [7]; 50 mg/kg): 52% | Fall (Rattus norvegicus [8]): 44% | Fall (Rattus norvegicus [9]; 50 mg/kg): 54% | SP (Rattus norvegicus [10]): 180 mmHg | Fall (Rattus norvegicus [11]): 26% | Fall (Rattus norvegicus [13]): 20%

NC(=O)NC1CCN(CCc2c[nH]c3ccccc23)CC1
Activity (Rattus norvegicus [12]): 28

O=C(Nc1ccccc1C(F)(F)F)NC1CCN(CCCC(=O)c2ccccc2)CC1
SP (Rattus norvegicus [3]): 208 mmHg | Fall (Rattus norvegicus [14]): Not significant | Fall (Rattus norvegicus [7]): 20% | Fall (Rattus norvegicus [9]): 20%

O=C(Nc1cccc(C(F)(F)F)c1)NC1CCN(CCc2c[nH]c3ccccc23)CC1
Fall (Rattus norvegicus [15]): Not significant | SP (Rattus norvegicus [3]): 208 mmHg | Fall (Rattus norvegicus [16]): Not significant | Fall (Rattus norvegicus [17]): Not significant

CCCCNC(=O)NC1CCN(CCc2c[nH]c3ccccc23)CC1
Fall (Rattus norvegicus [15]): Not significant | SP (Rattus norvegicus [3]): 172 mmHg | Fall (Rattus norvegicus [14]): Not significant | Fall (Rattus norvegicus [7]): 29%

O=C(NC(=O)C1CCCCC1)NC1CCN(CCc2c[nH]c3ccccc23)CC1
Fall (Rattus norvegicus [18]): 27% | SP (Rattus norvegicus [1]): 170 mmHg | Fall (Rattus norvegicus [2]): 54% | SP (Rattus norvegicus [3]): 173 mmHg | Fall (Rattus norvegicus [4]): 30% | Fall (Rattus norvegicus [14]): Not significant | Fall (Rattus norvegicus [6]): Non significant, p>0.05 | Fall (Rattus norvegicus [7]): 52% | Fall (Rattus norvegicus [8]): 54% | Fall (Rattus norvegicus [9]): 48% | SP (Rattus norvegicus [10]): 181 mmHg | Fall (Rattus norvegicus [19]): Not significant

Cn1cc(CCN2CCC(NC(=O)NC(=O)c3ccccc3)CC2)c2ccccc21
SP (Rattus norvegicus [3]): 172 mmHg | Fall (Rattus norvegicus [14]): Not significant | Fall (Rattus norvegicus [7]): 28% | Fall (Rattus norvegicus [9]): 26%

O=C(NC(=O)c1ccccc1)NC1CCN(CCCC(=O)c2ccc(F)cc2)CC1
SP (Rattus norvegicus [3]): 184 mmHg | Fall (Rattus norvegicus [14]): Not significant | Fall (Rattus norvegicus [7]): 31% | Fall (Rattus norvegicus [9]): 43%

O=C(Nc1ccc(Cl)c(Cl)c1)NC1CCN(CCc2c[nH]c3ccccc23)CC1
Activity (Rattus norvegicus [12]): 15

O=C(Nc1ccc(Cl)c(Cl)c1)NC1CCN(CCCC(=O)c2ccccc2)CC1
SP (Rattus norvegicus [3]): 169 mmHg | Fall (Rattus norvegicus [20]): 18% | Fall (Rattus norvegicus [7]): 35% | Fall (Rattus norvegicus [9]): 35%

O=C(CCCN1CCC(NC(=S)Nc2ccccc2)CC1)c1ccccc1
Activity (Rattus norvegicus [21]): 20

Cc1cccc(NC(=O)NC2CCN(CCCC(=O)c3ccccc3)CC2)c1
Activity (Rattus norvegicus [12]): 21

O=C(Nc1ccccc1)NC1CCN(CCCC(=O)c2ccccc2)CC1
SP (Rattus norvegicus [3]): 205 mmHg | Fall (Rattus norvegicus [14]): Not significant | Fall (Rattus norvegicus [7]): 24% | Fall (Rattus norvegicus [9]): 31% | Activity (Rattus norvegicus [12]): 39

Cc1cccc(NC(=O)NC2CCN(CCc3c[nH]c4ccccc34)CC2)c1
Activity (Rattus norvegicus [12]): 14

— ChEMBL document CHEMBL1121617, “Antihypertensive ureidopiperidines” (1980)
